Measurements: ChEMBL document CHEMBL1152768, “4-Benzyloxy-gamma-sultone derivatives: discovery of a novel family of non-nucleoside inhibitors of human cytomegalovirus and varicella zoster virus” (J Med Chem, 2009)
Activity calls are given as the source filed them. No cut-off for these calls is given here.

Tests used:
[1] = tested on: Respiratory syncytial virus; test: Antiviral activity against RSV infected in human HeLa cells; type: functional, organism-based
[2] = Cytotoxicity against human HEL cells assessed as reduction of growth after 3 days; type: cell-based
Summary of the method: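 HEL cells were seeded at 5 × 10³ cells/well and grown 24 h before compound was added at different concentrations. After 3 days at 37 °C, cells were counted with a Coulter counter. CC50, the concentration halving growth relative to untreated controls, was read from plots of cell number (% of control) against concentration.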

[3] = tested on: Coxsackievirus B4; test: Antiviral activity against Coxsackievirus B4 infected in human HeLa cells; type: functional, organism-based
[4] = Cytotoxicity against human HEL cells assessed as morphological alteration after 3 days; type: cell-based
Summary of the method: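 HEL cultures were examined under the microscope. MCC was recorded as the compound concentration causing a microscopically detectable alteration of normal cell morphology.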

[5] = tested on: Human alphaherpesvirus 1; test: Antiviral activity against acyclovir-resistant […]-deficient HSV1 infected in human HEL cells; type: functional, organism-based
[6] = tested on: Sindbis virus; test: Antiviral activity against Sindbis virus infected in african green monkey Vero cells; type: functional, organism-based
[7] = tested on: Human betaherpesvirus 5; test: Antiviral activity against HCMV Davis infected in human HEL cells assessed inhibition of virus-induced cytopathicity after 7 days postinfection; type: functional, organism-based; details: Human betaherpesvirus 5, Davis, 168 h
Summary of the method: (§1)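 HEL fibroblasts were infected at 100 PFU. After 2 h, residual virus was removed and medium with test compound was added at several concentrations, in duplicate. Cells were incubated 7 days at 37 °C, fixed with ethanol and stained with Giemsa.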

[8] = tested on: Human alphaherpesvirus 3; test: Antiviral activity against thymidine kinase expressing Varicella zoster virus Oka infected in human HEL cells assessed reduction in viral plaque formation; type: functional, organism-based; details: Human alphaherpesvirus 3, Oka
Summary of the method: (§2)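 Confluent HEL cell monolayers were inoculated with VZV at 20 PFU per well. Residual virus was removed after 2 h, and compound was added at varying concentrations, in duplicate.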

[9] = tested on: Vesicular stomatitis virus; test: Antiviral activity against VSV infected in human HEL cells; type: functional, organism-based
[10] = tested on: Human alphaherpesvirus 1; test: Antiviral activity against HSV1 KOS infected in human HEL cells; type: functional, organism-based
[11] = tested on: Vesicular stomatitis virus; test: Antiviral activity against VSV infected in human HeLa cells; type: functional, organism-based
[12] = tested on: Human alphaherpesvirus 3; test: Antiviral activity against thymidine kinase deficient Varicella zoster virus 07/1 infected in human HEL cells assessed reduction in viral plaque formation; type: functional, organism-based; details: Human alphaherpesvirus 3, HEL; summary of the method: as §2
[13] = tested on: Mammalian orthoreovirus 3; test: Antiviral activity against Reovirus 3 infected in african green monkey Vero cells; type: functional, organism-based
[14] = tested on: Human betaherpesvirus 5; test: Antiviral activity against HCMV AD169 infected in human HEL cells assessed inhibition of virus-induced cytopathicity after 7 days postinfection; type: functional, organism-based; details: Human betaherpesvirus 5, AD169, HEL, 168 h; summary of the method: as §1
[15] = tested on: Punta Toro virus; test: Antiviral activity against Punta Toro virus infected in african green monkey Vero cells; type: functional, organism-based
[16] = tested on: Human alphaherpesvirus 2; test: Antiviral activity against HSV2 infected in human HEL cells; type: functional, organism-based
[17] = tested on: Vaccinia virus; test: Antiviral activity against Vaccinia virus infected in human HEL cells; type: functional, organism-based; details: Orthopoxvirus vaccinia
[18] = tested on: Coxsackievirus B4; test: Antiviral activity against Coxsackievirus B4 infected in african green monkey Vero cells; type: functional, organism-based
[19] = tested on: Human betaherpesvirus 5; test: Antiviral activity against HPMPA-resistant HCMV AD169 clone 2 mutant infected in HEL cells assessed as inhibition of virus-induced cytopathicity; type: functional, organism-based; details: Human betaherpesvirus 5, AD169, HEL
[20] = tested on: Human betaherpesvirus 5; test: Antiviral activity against ganciclovir-resistant HCMV AD169 clone 4 infected in HEL cells assessed as inhibition of virus-induced cytopathicity; type: functional, organism-based; details: Human betaherpesvirus 5, AD169, HEL
[21] = tested on: Human alphaherpesvirus 3; test: Antiviral activity against Varicella zoster virus YS infected in human HEL cells assessed reduction in viral plaque formation; type: functional, organism-based; details: Human alphaherpesvirus 3, YS
[22] = tested on: Human betaherpesvirus 5; test: Antiviral activity against wild type HCMV Davis infected in HEL cells assessed as inhibition of virus-induced cytopathicity; type: functional, organism-based; details: Human betaherpesvirus 5, Davis
Summary of the method: (§3)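 HEL fibroblast cultures infected at 100 PFU input. After 2 h, residual virus was removed and compound-containing medium was added at varying concentrations, in duplicate. Cells were incubated 7 days at 37 °C, ethanol-fixed and Giemsa-stained, and cytopathicity was scored microscopically.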

[23] = tested on: Human betaherpesvirus 5; test: Antiviral activity against PMEDAP-resistant HCMV AD169 clone 4 infected in HEL cells assessed as inhibition of virus-induced cytopathicity; type: functional, organism-based; details: Human betaherpesvirus 5, AD169, HEL
[24] = tested on: Human betaherpesvirus 5; test: Antiviral activity against foscarnet-resistant HCMV AD169 clone C infected in HEL cells assessed as inhibition of virus-induced cytopathicity; type: functional, organism-based; details: Human betaherpesvirus 5, AD169, HEL
[25] = tested on: Human betaherpesvirus 5; test: Antiviral activity against cidofovir HCMV AD169 clone 5 infected in human HEL cells assessed as inhibition of virus-induced cytopathicity; type: functional, organism-based; details: Human betaherpesvirus 5, AD169, HEL
[26] = tested on: Human betaherpesvirus 5; test: Antiviral activity against wild type HCMV AD169 infected in HEL cells assessed as inhibition of virus-induced cytopathicity; type: functional, organism-based; details: Human betaherpesvirus 5, AD169, HEL; summary of the method: as §3
[27] = tested on: Human betaherpesvirus 5; test: Antiviral activity against acyclovir-resistant HCMV AD169 clone 1 infected in HEL cells assessed as inhibition of virus-induced cytopathicity; type: functional, organism-based; details: Human betaherpesvirus 5, AD169, HEL
[28] = Therapeutic index, ratio of CC50 for human HEL cells to EC50 for Varicella zoster virus; type: cell-based; details: read-out: Ratio CC50/EC50
Summary of the method: (§4)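 Index calculated as CC50 (HEL cell growth, 3 days, Coulter count) divided by EC50 from the HEL-cell antiviral assays: HCMV cytopathicity at 7 days for line 18, VZV plaque reduction at 5 days for line 19.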

[29] = Therapeutic index, ratio of CC50 for human HEL cells to EC50 for Human cytomegalovirus; type: cell-based; details: read-out: Ratio CC50/EC50; summary of the method: as §4
[30] = tested on: Human respirovirus 3; test: Antiviral activity against Parainfluenza virus 3 infected in african green monkey Vero cells; type: functional, organism-based
[31] = tested on: Human alphaherpesvirus 3; test: Antiviral activity against Varicella zoster virus YSR infected in human HEL cells assessed reduction in viral plaque formation; type: functional, organism-based; details: Human alphaherpesvirus 3, YSR

Compound	Activity [1]	CC50 at 72 h [2] [µM]	Activity [3]	MCC at 72 h [4] [µM]	Activity [5]	Activity [6]	EC50 [7] [µM]	EC50 [8] [µM]	Activity [9]	Activity [10]	Activity [11]	EC50 [12] [µM]	Activity [13]	EC50 [14] [µM]	Activity [15]	Activity [16]	Activity [17]	Activity [18]	EC50 [21] [µM]	other results
CCC1(Cc2ccccc2)OS(=O)(=O)C=C1OCCc1ccccc1 (racemic)	inactive	48	inactive	≥ 20	inactive	inactive	9.3	5.7	inactive	inactive	inactive	7.5	inactive	6.9	inactive	inactive	inactive	inactive	–	–
CCC1(Cc2ccccc2)OS(=O)(=O)C=C1OCc1ccc(Cl)cc1 (racemic)	inactive	> 200	inactive	≥ 50	inactive	inactive	9.7	7.6	inactive	inactive	inactive	5.7	inactive	10.4	inactive	inactive	inactive	inactive	10	EC50 [19]: 9.9 µM; EC50 [20]: 11 µM; EC50 [22]: 11 µM; EC50 [23]: 12 µM; EC50 [24]: 9.6 µM; EC50 [25]: 11 µM; EC50 [26]: 11 µM; EC50 [27]: 1.1 µM
O=S1(=O)C=C(OCc2ccccc2)C(Cc2ccccc2)(Cc2ccccc2)O1	–	200	–	200	–	–	> 50	> 5	–	–	–	5	–	50	–	–	–	–	–	selectivity ratio [28]: ≤ 4; selectivity ratio [29]: ≤ 4
CCC1(Cc2ccccc2)OS(=O)(=O)C=C1OCc1ccc(OC)cc1 (racemic)	inactive	> 200	inactive	≥ 200	inactive	inactive	142	120	inactive	inactive	inactive	106	inactive	200	inactive	inactive	inactive	inactive	–	–
CCC1(Cc2ccccc2)OS(=O)(=O)C=C1OCc1ccccc1 (racemic)	inactive	200	inactive	≥ 50	inactive	inactive	9.3	6.4	inactive	inactive	inactive	5.6	inactive	13	inactive	inactive	inactive	inactive	3.6	selectivity ratio [28]: ≥ 5; Activity [30]: inactive; selectivity ratio [29]: ≥ 5
CCC1(Cc2ccccc2)OS(=O)(=O)C=C1OCc1ccc(F)cc1 (racemic)	–	> 50	–	≥ 50	–	–	7	8.6	–	–	–	8.6	–	15	–	–	–	–	10.4	EC50 [31]: 9.3 µM
CCC1(Cc2ccccc2)OS(=O)(=O)C=C1OCc1ccccc1Cl (racemic)	–	38	–	≥ 20	–	–	> 4	8.7	–	–	–	10	–	> 4	–	–	–	–	> 5	–
